Data published in ChEMBL document CHEMBL1949537, “Structure-activity studies on the anti-proliferation activity of ajoene analogues in WHCO1 oesophageal cancer cells” (Eur J Med Chem, 2012).
The source made the active and inactive calls. The rule behind the calls is not given here.

Legend:
[1] = Antiproliferative activity against human WHCO1 cells after 48 hrs by MTT assay; assay type: functional, cell-based; details: WHCO1, 48 h
Summary of the method: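 WHCO1 cells (oesophageal SCC line) kept in DMEM with 10% FBS, no antibiotics, 37 °C, 5% CO2. Seeded 2 × 10^3 cells/well, dosed next day at 0.5–200 µM in 0.1% DMSO final; DMSO-only controls. After 48 h, MTT added for 4 h, then SLS/HCl overnight, A595 read. IC50 from variable-slope sigmoidal fit; mean ± SD of three independent determinations.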

[2] = Induction of cell cycle arrest in human WHCO1 cells assessed as S phase cells at 10 uM after 16 hrs by flow cytometry (reference value: 45.3 +/- 1.9%); assay type: functional
WHCO1 [3] = assay: Growth inhibition of human WHCO1 cells at 34 uM after 6 days by Roche xCelligence method; assay type: functional, cell-based
Summary of the method: (§1)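 Real-time impedance (xCelligence) of WHCO1 cells seeded at 5000/well. Compound added 24 h after plating in 0.1% DMSO at 34, 100 or 113 µM; DMSO-only controls. Growth then tracked continuously for a further six days. Each curve is the average of three replicates.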

[4] = Induction of cell cycle arrest in human WHCO1 cells assessed as G0/G1 phase cells at 10 uM after 16 hrs by flow cytometry (reference value: 29.2 +/- 5.2%); assay type: functional
[5] = Induction of cell cycle arrest in human WHCO1 cells assessed as G2/M phase cells at 10 uM after 16 hrs by flow cytometry (reference value: 25.5 +/- 3.7%); assay type: functional
WHCO1 [6] = assay: Growth inhibition of human WHCO1 cells at 113 uM after 6 days by Roche xCelligence method; assay type: functional, cell-based; summary of the method: as §1
WHCO1 [7] = assay: Induction of apoptosis in human WHCO1 cells at 10 uM after 16 hrs by Roche cell death ELISA method; assay type: functional, cell-based
Summary of the method: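 Quadruplicate wells of 5 × 10^3 WHCO1 cells dosed next day at 10 µM in 0.1% DMSO for 16 h; DMSO-only controls. Cytoplasmic fraction assayed for histone-associated DNA fragments by sandwich ELISA (anti-histone-biotin/anti-DNA-POD, 2 h at room temperature, ABTS 15 min). Absorbance read at 405 and 495 nm.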

WHCO1 [8] = assay: Growth inhibition of human WHCO1 cells at 10 uM up to 5 days by Roche xCelligence method; assay type: functional, cell-based
Summary of the method: (§2)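 xCelligence impedance monitoring of WHCO1 growth: 2500 cells/well, treated 24 h after plating with 10 µM compound in 0.1% DMSO. DMSO-only controls. Growth followed continuously as impedance; the system records for up to seven days.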

[9] = Ratio of Z-ajeone IC50 to compound IC50 for human WHCO1 cells; assay type: functional
[10] = Induction of apoptosis in human WHCO1 cells assessed as caspase 3 activation using Ac-DEVD-AFC as substrate at 25 uM after 24 hrs by fluorimetry relative to control; assay type: functional
Summary of the method: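 WHCO1 cells (1.8 × 10^6) seeded in triplicate and dosed next day at 25 µM with 0.1% DMSO for 24 h. Controls received medium or 0.1% DMSO. Lysates captured on anti-caspase-3 coated wells for 1 h at 37 °C, then fluorogenic substrate added. Fluorescence (ex 390/em 505 nm) read at 0 and 120 min at 37 °C; activity is the ΔFU.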

WHCO1 [11] = assay: Growth inhibition of human WHCO1 cells at 100 uM after 6 days by Roche xCelligence method; assay type: functional, cell-based; summary of the method: as §1
WHCO1 [12] = assay: Growth inhibition of human WHCO1 cells at 10 uM up to 2 days by Roche xCelligence method; assay type: functional, cell-based; details: in the assay text read “up to 5 days” for “up to 2 days”; summary of the method: as §2

Row | SMILES | IC50 [1] [µM] | also measured
1 | CCCSS/C=C/C[S+]([O-])CCC (stereo not drawn) | 24 | 
2 | C=CCSS/C=C/C[S+]([O-])CCCOCc1ccc(OC)cc1 (stereo not drawn) | 18 | 
3 | C=CCSS/C=C\C[S+]([O-])CCCN1C(=O)c2ccccc2C1=O (stereo not drawn) | 33 | 
4 | COc1ccc(C[S+]([O-])CC=CSSCc2ccc(F)cc2)cc1 (mixture of isomers) | 16 | 
5 | O=c1[nH]cc(F)c(=O)[nH]1 [FLUOROURACIL] | 7.9 | 
6 | CCCSS/C=C\C[S+]([O-])CCC (stereo not drawn) | 18 | 
7 | C=CCSSC=CC[S+]([O-])Cc1ccc(OC)cc1 (mixture of isomers) | 7.4 | 
8 | COc1ccc(C[S+]([O-])CC=CSSCc2ccccc2)cc1 (mixture of isomers) | 3.1 | 
9 | COc1ccc(CS/C=C\C[S+]([O-])Cc2ccc(OC)cc2)cc1 (stereo not drawn) | > 200 | Activity [2]: 63.1%; growth inhibition (GI) (WHCO1 [3]): inactive; Activity [4]: 19.5%; Activity [5]: 17.4%
10 | COc1ccc(CSSCCC[S+]([O-])Cc2ccc(OC)cc2)cc1 (stereo not drawn) | 16 | growth inhibition (GI) (WHCO1 [3]): Active
11 | C=CCSS/C=C\C[S+]([O-])CCC (stereo not drawn) | 23 | 
12 | C=CCSSC=CC[S+]([O-])C(C)(C)C (mixture of isomers) | 23 | 
13 | C=CCSS/C=C/C[S+]([O-])CCCO (stereo not drawn) | 27 | 
14 | C=CCSS/C=C\C[S+]([O-])CCCOCc1ccc(OC)cc1 (stereo not drawn) | 21 | 
15 | CCC[S+]([O-])C/C=C/SSC (stereo not drawn) | 28 | 
16 | COc1ccc(CSCCCSSCc2ccc(OC)cc2)cc1 | > 200 | growth inhibition (GI) (WHCO1 [6]): inactive
17 | C=CCSS/C=C/C[S+]([O-])CCCN1C(=O)c2ccccc2C1=O (stereo not drawn) | 68 | 
18 | COc1ccc(CSCC=CSSCc2ccc(OC)cc2)cc1 | 0.7 | Activity [2]: 15.9%; Activity (WHCO1 [7]): Active; growth inhibition (GI) (WHCO1 [3]): Active; Activity [4]: 9.73%; Activity [5]: 74.4%
19 | COc1ccc(CSC=CCSCc2ccc(OC)cc2)cc1 | > 200 | growth inhibition (GI) (WHCO1 [6]): inactive
20 | C=CCSSC=CC[S+]([O-])Cc1ccccc1 (mixture of isomers) | 8.9 | 
21 | COc1ccc(CSSC=CC[S+]([O-])Cc2ccc(OC)cc2)cc1 (stereo not drawn) | 2.1 | Activity [2]: 13.5%; Activity (WHCO1 [7]): Active; growth inhibition (GI) (WHCO1 [8]): Active; Ratio IC50 [9]: 12; fold change (FC) [10]: 3; Activity [4]: 8.03%; Activity [5]: 78.6%; growth inhibition (GI) (WHCO1 [11]): Active
22 | C=CCSS/C=C\C[S+]([O-])CCCO (stereo not drawn) | 38 | 
23 | CCC[S+]([O-])C/C=C\SSC (stereo not drawn) | 26 | 
24 | C=CCSS/C=C/C[S+]([O-])CC=C (stereo not drawn) [AJOENE] | 39 | growth inhibition (GI) (WHCO1 [12]): inactive
25 | COc1ccc(CS/C=C/C[S+]([O-])Cc2ccc(OC)cc2)cc1 (stereo not drawn) | > 200 | Activity [2]: 67%; growth inhibition (GI) (WHCO1 [3]): inactive; Activity [4]: 21.5%; Activity [5]: 11.4%
26 | C=CCSS/C=C/C[S+]([O-])CCC (stereo not drawn) | 37 | 
27 | C=CCSS/C=C\C[S+]([O-])CC=C (stereo not drawn) [(Z)-Ajoene] | 25 | growth inhibition (GI) (WHCO1 [12]): inactive
